Experimental data reported in BindingDB's records for doi:10.1021/jm020545z (Amorepacific R&D Center, 2004).

Biological target: T1, Prostaglandin G/H synthase 1 (Mus musculus, UniProt P22437)
T1 sequence (P22437 whole entry): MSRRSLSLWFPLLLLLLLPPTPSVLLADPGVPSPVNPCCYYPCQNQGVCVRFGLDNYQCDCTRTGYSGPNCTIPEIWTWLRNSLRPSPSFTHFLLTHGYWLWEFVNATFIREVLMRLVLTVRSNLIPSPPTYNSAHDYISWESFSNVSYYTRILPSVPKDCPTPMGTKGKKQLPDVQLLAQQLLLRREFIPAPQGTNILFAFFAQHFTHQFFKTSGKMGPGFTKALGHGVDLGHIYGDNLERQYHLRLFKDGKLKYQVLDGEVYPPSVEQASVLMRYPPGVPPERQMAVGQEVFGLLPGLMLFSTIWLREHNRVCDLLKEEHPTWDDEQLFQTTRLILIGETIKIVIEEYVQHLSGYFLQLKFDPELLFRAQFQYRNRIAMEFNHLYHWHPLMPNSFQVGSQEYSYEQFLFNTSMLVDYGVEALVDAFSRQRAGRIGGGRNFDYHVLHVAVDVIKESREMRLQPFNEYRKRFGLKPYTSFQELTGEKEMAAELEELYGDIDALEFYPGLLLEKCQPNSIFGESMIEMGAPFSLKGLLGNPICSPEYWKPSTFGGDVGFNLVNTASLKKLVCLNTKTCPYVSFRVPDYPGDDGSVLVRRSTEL
Test: In vitro inhibitory activity against prostaglandin G/H synthase 1 using mouse peritoneal macrophage method
How it was run: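 Freshly harvested mouse peritoneal macrophages were the enzyme source. Cells were preincubated 10 min at 37 °C with inhibitor in DMSO, then stimulated with calcium ionophore A23187 for 10 min. The reaction was stopped with indomethacin in 0.1% BSA buffer and centrifuged, and supernatant TXB₂ was measured by ELISA.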

IC50: > 29.9 µM
Compound: CC1(C)OC(c2ccc(S(N)(=O)=O)cc2)=C(c2ccco2)C1=O
